Experimental data taken from ChEMBL document CHEMBL1150393, “Evaluation of radiolabeled (hetero)aromatic analogues of N-(2-diethylaminoethyl)-4-iodobenzamide for imaging and targeted radionuclide therapy of melanoma” (J Med Chem, 2008).

Experiments:
Conditions in all cases: in vivo
[1] = Ratio of drug level in tumor to liver of C57BL/6 mouse bearing mouse B16-F0 cells at 0.74 to 0.92 MBq, iv after 1 hr; type: ADME, organism-based
Summary of the method: (§1)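 Tumour and organ radioactive concentrations came from whole-body cryosection counting (40 µm slices, eight per mouse, two mice per time) after tail-vein injection of the [¹²⁵I]-labelled compound (0.1 µmol) into male C57BL6 mice bearing s.c. B16-F0 melanoma. Each value is the ratio of the tumour concentration to the organ concentration.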

Liver [2] = assay: Biodistribution in liver of C57BL/6 mouse bearing mouse B16-F0 cells at 0.74 to 0.92 MBq, iv after 3 hrs; type: ADME, organism-based
Summary of the method: (§2)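 Male C57BL6 mice with s.c. left-flank B16-F0 melanoma (5 × 10⁵ cells in PBS). Two mice per time point frozen in liquid nitrogen after CO₂ sacrifice. Eight 40 µm whole-body cryosections per mouse read by multiwire proportional counter. cpm/mm² converted to kBq/g and expressed as %ID/g.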

Lung [3] = assay: Biodistribution in lung of C57BL/6 mouse bearing mouse B16-F0 cells at 0.74 to 0.92 MBq, iv after 6 hrs; type: ADME, organism-based; summary of the method: as §2
[4] = Biodistribution in intestinal content of C57BL/6 mouse bearing mouse B16-F0 cells at 0.74 to 0.92 MBq, iv after 3 hrs; type: ADME, organism-based; summary of the method: as §2
[5] = Biodistribution in intestinal content of C57BL/6 mouse bearing mouse B16-F0 cells at 0.74 to 0.92 MBq, iv after 1 hr; type: ADME, organism-based; summary of the method: as §2
Liver [6] = assay: Biodistribution in liver of C57BL/6 mouse bearing mouse B16-F0 cells at 0.74 to 0.92 MBq, iv after 1 hr; type: ADME, organism-based; summary of the method: as §2
Brain [7] = assay: Biodistribution in brain of C57BL/6 mouse bearing mouse B16-F0 cells at 0.74 to 0.92 MBq, iv after 3 hrs; type: ADME, organism-based; summary of the method: as §2
Brain [8] = assay: Biodistribution in brain of C57BL/6 mouse bearing mouse B16-F0 cells at 0.74 to 0.92 MBq, iv after 1 hr; type: ADME, organism-based; summary of the method: as §2
[9] = Biodistribution in tumor of C57BL/6 mouse bearing mouse B16-F0 cells at 0.74 to 0.92 MBq, iv after 1 hr; type: ADME, organism-based, Neoplasm
Summary of the method: (§3)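 [¹²⁵I]-labelled compound given iv by tail vein (0.1 µmol per mouse) to male C57BL6 mice bearing s.c. B16-F0 flank tumours (5 × 10⁵ cells in PBS). Two mice per time point were killed by CO₂, frozen in liquid nitrogen and cut into 40 µm cryosections, eight slices per mouse. Slice radioactivity was read on a multiwire proportional counter, converted to kBq/g and reported as %ID/g.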

Lung [10] = assay: Biodistribution in lung of C57BL/6 mouse bearing mouse B16-F0 cells at 0.74 to 0.92 MBq, iv after 1 hr; type: ADME, organism-based; summary of the method: as §2
Lung [11] = assay: Biodistribution in lung of C57BL/6 mouse bearing mouse B16-F0 cells at 0.74 to 0.92 MBq, iv after 3 hrs; type: ADME, organism-based; summary of the method: as §2
Liver [12] = assay: Biodistribution in liver of C57BL/6 mouse bearing mouse B16-F0 cells at 0.74 to 0.92 MBq, iv after 6 hrs; type: ADME, organism-based; summary of the method: as §2
Brain [13] = assay: Biodistribution in brain of C57BL/6 mouse bearing mouse B16-F0 cells at 0.74 to 0.92 MBq, iv after 6 hrs; type: ADME, organism-based; summary of the method: as §2
[14] = Biodistribution in intestinal content of C57BL/6 mouse bearing mouse B16-F0 cells at 0.74 to 0.92 MBq, iv after 6 hrs; type: ADME, organism-based; summary of the method: as §2
[15] = Ratio of drug level in tumor to liver of C57BL/6 mouse bearing mouse B16-F0 cells at 0.74 to 0.92 MBq, iv after 6 hrs; type: ADME, organism-based; summary of the method: as §1
[16] = Ratio of drug level in tumor to lung of C57BL/6 mouse bearing mouse B16-F0 cells at 0.74 to 0.92 MBq, iv after 3 hrs; type: ADME, organism-based; summary of the method: as §1
[17] = Biodistribution in Stomach content of C57BL/6 mouse bearing mouse B16-F0 cells at 0.74 to 0.92 MBq, iv after 3 hrs; type: ADME, organism-based; summary of the method: as §2
Spleen [18] = assay: Biodistribution in spleen of C57BL/6 mouse bearing mouse B16-F0 cells at 0.74 to 0.92 MBq, iv after 1 hr; type: ADME, organism-based; summary of the method: as §3
Pancreas = assay: Biodistribution in pancreas of C57BL/6 mouse bearing mouse B16-F0 cells at 0.74 to 0.92 MBq, iv after 3 hrs; type: ADME, organism-based; summary of the method: as §2
[19] = Ratio of drug level in tumor to brain of C57BL/6 mouse bearing mouse B16-F0 cells at 0.74 to 0.92 MBq, iv after 3 hrs; type: ADME, organism-based; summary of the method: as §1
[20] = Ratio of drug level in tumor to brain of C57BL/6 mouse bearing mouse B16-F0 cells at 0.74 to 0.92 MBq, iv after 6 hrs; type: ADME, organism-based; summary of the method: as §1
Liver [21] = assay: Biodistribution in liver of C57BL/6 mouse bearing mouse B16-F0 cells at 0.74 to 0.92 MBq, iv after 24 hrs; type: ADME, organism-based; summary of the method: as §2
Thyroid gland [22] = assay: Biodistribution in thyroid of C57BL/6 mouse bearing mouse B16-F0 cells at 0.74 to 0.92 MBq, iv after 72 hrs; type: ADME, organism-based; summary of the method: as §3
Thyroid gland [23] = assay: Biodistribution in thyroid of C57BL/6 mouse bearing mouse B16-F0 cells at 0.74 to 0.92 MBq, iv after 1 hr; type: ADME, organism-based; summary of the method: as §3
[24] = Biodistribution in intestinal content of C57BL/6 mouse bearing mouse B16-F0 cells at 0.74 to 0.92 MBq, iv after 24 hrs; type: ADME, organism-based; summary of the method: as §2
Spleen [25] = assay: Biodistribution in spleen of C57BL/6 mouse bearing mouse B16-F0 cells at 0.74 to 0.92 MBq, iv after 72 hrs; type: ADME, organism-based; summary of the method: as §3

Row | SMILES | Ratio [1] | Drug uptake (Liver [2]) [% ID/g] | Drug uptake (Lung [3]) [% ID/g] | Drug uptake [4] [% ID/g] | Drug uptake [5] [% ID/g] | Drug uptake (Liver [6]) [% ID/g] | Drug uptake (Brain [7]) [% ID/g] | Drug uptake (Brain [8]) [% ID/g] | Drug uptake [9] [% ID/g] | Drug uptake (Lung [10]) [% ID/g] | Drug uptake (Lung [11]) [% ID/g] | Drug uptake (Liver [12]) [% ID/g] | Drug uptake [14] [% ID/g] | Ratio [15] | Ratio [16] | Drug uptake [17] [% ID/g] | Drug uptake (Spleen [18]) [% ID/g] | Ratio [19] | Drug uptake (Liver [21]) [% ID/g] | Drug uptake (Thyroid gland [22]) [% ID/g] | other results
1 | CCN(CC)CCNC(=O)c1ccc2cc([125I])ccc2c1.Cl | 1.37 | 4.75 | 2.12 | 25.85 | 7.82 | 9.46 | 0.78 | 4.37 | 13 | 11.82 | 4.43 | 2.73 | 18.72 | 3.28 | 2.57 | 24.69 | 9.7 | 14.6 |  |  | Drug uptake (Brain [13]): 0.25 % ID/g; Drug uptake (Pancreas): 8.19 % ID/g; Ratio [20]: 35.8
2 | CCN(CC)CCNC(=O)c1cc2c([125I])cccc2cn1.Cl.Cl | 1.88 | 2.02 | 2.05 | 68.64 | 42.97 | 3.86 | 0.09 | 0.3 | 7.3 | 3.68 | 2.76 | 1.54 | 29.16 | 5.14 | 2.58 | 19.05 | 2.83 | 79.11 | 0.43 | 132.79 | Drug uptake (Thyroid gland [23]): 16.88 % ID/g; Drug uptake [24]: 1.7 % ID/g; Drug uptake (Spleen [25]): 1.62 % ID/g
3 | CCN(CC)CCNC(=O)c1cc2cc([125I])ccc2o1.Cl | 1.36 | 2.74 | 1.45 | 138.09 | 182.62 | 6.44 | 0.24 | 1.46 | 8.8 | 5.17 | 1.92 | 1.77 | 135.67 | 4.41 | 5.9 | 16.07 | 10.68 | 31.29 | 0.45 | 15.7 | Drug uptake (Thyroid gland [23]): 16.78 % ID/g; Drug uptake [24]: 2.33 % ID/g
